Source: PubChem BioAssay
A selection: hits, their analogues and other compounds. The true share with any hit is near 2.2%.
DENV2 CPE: inhibitors of DENV2 cytopathic effect, primary screen, cell-based, plate reader, single concentration; DENV2-infected cells, cytopathic effect rescue; CPE inhibition, % at 9.99 µM; actives 1.7% (n = 350,000); AID 651640, 2012; in the data active = CPE inhibition above about 20%, passing the limit was not always enough; tested in BHK-21 cells;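 also: 0% = median of neutral control wells and 100% = median of positive control wells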
E-selectin induc: E-selectin induction in HUVECs, primary screen, imaging, HUVEC, immunofluorescence imaging, single point; P16581; normalized: neutral wells 0, TNF-alpha wells 100; activation, % at 7.58 µM; actives 0.37% (n = 260,000); AID 686992, 2013;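 active = mean E-selectin-positive cell signal at least 10% of the positive control, reached in at least 60% of replicates, without over 20% cell loss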
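System: HUVEC / Compound: single concentration / Signal: immunofluorescence imaging / Read-out: percent E-selectin-positive cells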
Statin myotox sup: suppressors of statin myotoxicity in C2C12 myotubes, primary screen, cell-based, single point, plate reader; C2C12 myotubes + simvastatin, ATP luminescence, 48 h; scaled: DMSO 0, geranylgeraniol control 100; actives 0.78% (n = 330,000); rescue of ATP level, % at 7.49 µM;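 active = mean ATP rescue above about 67%, or every replicate alone reaching that limit, limit read from the data, passing the limit was not always enough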;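 also: myotubes were challenged with 10 µM simvastatin during compound exposure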
Starred values were filed as active, the others as inactive; ? = inconclusive; nt = not tested or not shown; ! = a repeat was not active.

SMILES	DENV2 CPE	E-selectin induc	Statin myotox sup
O=C(Cc1ccccc1)N1C[C@@H]2[C@H](c3ccccc31)[C@@H](CO)N2C(=O)C1CCCCC1	24.2*	-0.2	14.3
Cc1noc(C)c1NC(=O)Nc1ccc2c(c1)C(=O)N([C@@H](C)CO)C[C@H](C)[C@H](CN(C)Cc1ccc(Cl)c(Cl)c1)O2	6.0	-5.3	14.5
C[C@H]1CN([C@@H](C)CO)C(=O)c2cccc(NC(=O)C3CC3)c2O[C@H]1CN(C)C(=O)Nc1ccccc1	-6.6	-0.4	-9.1
C[C@H]1CN([C@@H](C)CO)C(=O)Cc2cc(NC(=O)Cn3cnnn3)ccc2O[C@H]1CN(C)C(=O)Nc1ccc(C(F)(F)F)cc1	10.2	-7.5	-10.3
C[C@@H]1CN([C@H](C)CO)C(=O)Cc2cc(NC(=O)c3ccncc3)ccc2O[C@@H]1CN(C)Cc1ccc(Oc2ccccc2)cc1	2.6	-5.8	-88.9
CCC(=O)N1CC2(C1)[C@@H](c1ccc(-c3ccccc3OC)cc1)[C@@H](CO)N2C(C)=O	3.9	0.1	nt
O=C1[C@@H](Oc2ccccc2)[C@@H](c2ccccc2)N1c1cccnc1	-3.1	0.1	4.9
CCCN1[C@@H]2c3ccc(C4=CCCC4)c(=O)n3C[C@@H]2[C@@H](CO)[C@@H]1C(=O)OC	-4.6	-0.6	2.0
COc1ccc(C)cc1NC(=O)C(OC(=O)CNC(=O)c1cc(C)cc(C)c1)c1ccccc1 (configuration not stated)	0.8	nt	nt
C[C@H](CO)N1C[C@H](C)[C@@H](CN(C)C(=O)C2CCCCC2)OCCCC[C@H](C)Oc2ccc(NC(=O)Cc3ccccc3)cc2C1=O	2.1	0.3	49.3
CC(C)NC(=O)N(C)C[C@H]1Oc2c(NC(=O)CCCCCC(=O)Nc3ccccc3N)cccc2C(=O)N([C@H](C)CO)C[C@@H]1C	-10.7	-15.3	nt
COc1cccc(CCNC(=O)CC2C(=O)NCCN2Cc2ccc(Cl)c(F)c2)c1 (configuration not stated)	-1.4	3.6	13.5
C[C@@H]1CCCCO[C@@H](CN(C)CC2CC2)[C@@H](C)CN([C@H](C)CO)C(=O)c2cc(NC(=O)CCC(F)(F)F)ccc2O1	-4.9	-0.1	nt
C[C@H](CO)N1C[C@H](C)[C@@H](CN(C)Cc2ccc(O)cc2)OCc2cnnn2CCCC1=O	41.9*!	-0.3	6.4
CC(=O)c1cccc(NC(=S)N2CCN(S(=O)(=O)c3ccc(F)cc3)CC2)c1	?	0.1	8.9
CC(=O)N1c2ccccc2[C@H](C)[C@H]1C	69.6*	0.3	7.2
C[C@@H]1CN([C@H](C)CO)C(=O)c2cc(NC(=O)c3ccccc3)ccc2O[C@@H](C)CCCCO[C@@H]1CN(C)Cc1ccc(C(F)(F)F)cc1	11.6	0.2	nt
Cc1ccc(S(=O)(=O)N[C@H]2CC[C@H](CCNC(=O)CN3CCOCC3)O[C@@H]2CO)cc1	3.9	-0.2	-11.2
CCc1noc(N)c1C(=O)Nc1ccc(F)c(Cl)c1	nt	nt	-0.3
O=C(c1ccc(CN2CCOCC2)cc1)N1CCN(c2cccc(Cl)c2)CC1	nt	nt	103.3*
O=C(Oc1ccc(C(=S)N2CCOCC2)cc1Cl)c1ccccc1F	2.5	nt	-1.3
CCC(C)[C@H]1CNC(=S)N1CCc1cc(C(F)(F)F)cc(C(F)(F)F)c1 (some centres not stated)	81.1*	-0.1	-19.4
C[C@@H]1CN([C@@H](C)CO)C(=O)Cc2cc(NC(=O)c3ccncc3)ccc2O[C@@H]1CN(C)C(=O)Nc1ccccc1	nt	2.5	-2.9
Cc1ccc(-c2nnc(-c3cccnc3)o2)cc1	-3.2	0.0	-2.7
O=C(O)CCCCCCCCc1cn(Cc2ccc(C(=O)c3ccccc3)cc2)nn1	-4.5	0.2	nt
CCN1[C@H](C(=O)NCCc2cn(C)cn2)[C@@H](CO)[C@@H]2Cn3c(ccc(-c4ccc(F)cc4)c3=O)[C@@H]21	1.2	0.1	8.8
COc1ccc2c3c([nH]c2c1)[C@@H](CO)N(C(=O)Nc1ccc(F)cc1)CC31CCN(S(C)(=O)=O)CC1	-1.9	-0.3	nt
CC(C)Cn1c(N)c(C(=O)COC(=O)c2cc(-c3ccccc3)nc3ccccc23)c(=O)n(C)c1=O	29.9*	0.0	-5.3
CC(C)NC(=O)N(C)C[C@H]1Oc2ncc(-c3ccccc3F)cc2C(=O)N([C@H](C)CO)C[C@H]1C	16.6	-0.1	2.6
Cn1nc(C(=O)NNC(=O)c2ccc(Cl)c(S(N)(=O)=O)c2)c2ccccc2c1=O	-1.8	nt	24.6
